In ChEMBL document CHEMBL2016448, “Discovery of new piperidine amide triazolobenzodiazepinones as intestinal-selective CCK1 receptor agonists” (Bioorg Med Chem Lett, 2012):
pEC50, pIC50: −log10 of the molar value.

What was measured:
[1] = target: T1, Cholecystokinin receptor type A (Homo sapiens, UniProt P32238); assay: Agonist activity at human CCK1 receptor assessed as increase in CCK8-induced calcium release incubated in dark for 30 mins followed by light incubation for 30 mins measured by FLIPR assay; assay type: functional
T1 sequence (P32238 whole entry): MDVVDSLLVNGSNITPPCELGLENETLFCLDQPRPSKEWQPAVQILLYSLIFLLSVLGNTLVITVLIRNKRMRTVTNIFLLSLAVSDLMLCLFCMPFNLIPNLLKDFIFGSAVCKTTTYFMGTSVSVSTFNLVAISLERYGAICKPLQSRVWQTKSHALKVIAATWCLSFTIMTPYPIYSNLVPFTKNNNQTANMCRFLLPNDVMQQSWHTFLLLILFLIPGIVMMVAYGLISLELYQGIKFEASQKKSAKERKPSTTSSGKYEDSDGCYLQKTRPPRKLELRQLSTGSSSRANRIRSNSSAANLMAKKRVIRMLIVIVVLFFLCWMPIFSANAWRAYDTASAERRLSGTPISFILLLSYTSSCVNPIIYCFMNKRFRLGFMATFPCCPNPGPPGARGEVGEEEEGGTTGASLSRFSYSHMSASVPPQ
Method in brief: (§1)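 FLIPR functional assay in CHO cells expressing human CCK1R. Agonism expressed as % of the CCK-8 peptide response. Initial screen at 30 µM, with >30% counted as active. Actives then run as full dose–response. EC50 is the geometric mean of at least 2 independent experiments.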

[2] = target: T2, Cholecystokinin receptor type A (Homo sapiens) (UniProt P32238); assay: Agonist activity at human CCK1 receptor assessed as increase in CCK8-induced calcium release incubated in dark for 30 mins followed by light incubation for 30 mins measured by FLIPR assay relative to CCK8; assay type: functional; method in brief: as §1
T2 sequence (whole entry): T1 sequence (P32238 whole entry)

[3] = Lipophilicity, log D of the compound at pH 7.4; assay type: physicochemical; conditions: buffer
[4] = target: T1, Cholecystokinin receptor type A; assay: Displacement of [125I]-CCK-8 from human CCK1 receptor expressed in CHO cells after 90 mins by liquid scintillation counting
[5] = Free intrinsic clearance in human microsomes; assay type: ADME, Microsome
Method in brief: (§2)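 Intrinsic clearance measured in human liver microsomes. The free value is corrected for microsomal binding.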

Mus musculus [6] = assay: Antiobesity in C57Bl/6J mouse assessed as reduction in gall bladder weight at 0.6 mg/kg, po measured after 1 hr relative to control; assay type: functional; parameters: scale not given: the % may be the effect or the level left
[7] = Drug excretion in Sprague-Dawley rat bile at 1 mg/kg, iv measured after 24 hrs; assay type: ADME, organism-based; parameters: dose 1 mg/kg, route intravenous; conditions: read-out: Ae
Method in brief: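 Bile-cannulated rats dosed iv at 1 mg/kg. Bile collected over 24 h and % of dose excreted into bile determined.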

[8] = Intrinsic clearance in human microsomes; assay type: ADME, Microsome; method in brief: as §2
Liver = assay: Clearance in rat liver; assay type: ADME, organism-based; conditions: in vivo
[9] = Solubility of the compound in phosphate buffer; assay type: physicochemical
[10] = Bioavailability in rat portal system; assay type: ADME, organism-based
Mus musculus [11] = assay: Antiobesity in C57Bl/6J mouse assessed as reduction in gall bladder weight at 2 mg/kg, po measured after 24 hr relative to control; assay type: functional; parameters: scale not given: the % may be the effect or the level left
[12] = Ratio free drug level in gut to portal system of Sprague-Dawley rat at 10 mg/kg, po administered as single dose measured after 4 hrs; assay type: ADME, organism-based; parameters: dose 10 mg/kg, route oral
Method in brief: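 Single oral dose to rats. Gut and portal drug exposures were measured at 2 h and 4 h post-dose and corrected for non-specific binding to give free concentrations. The free gut to free portal ratio was then calculated at each time point.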

Plasma [13] = assay: Plasma clearance in Sprague-Dawley rat at 3 mg/kg, iv; assay type: ADME, organism-based; parameters: dose 3 mg/kg, route intravenous; conditions: in vivo
[14] = Tmax in Sprague-Dawley rat at 6 mg/kg, po; assay type: ADME, organism-based; parameters: dose 6 mg/kg, route oral; conditions: in vivo
Method in brief: (§3)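 Male Sprague–Dawley rats dosed iv or po. Oral doses given in SDD formulation. Plasma PK parameters reported as mean of n = 3 rats.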

Rattus norvegicus [15] = assay: Toxicity in Sprague-Dawley rat assessed as gastrointestinal side-effects at 2 to 6 mg/kg, po; assay type: organism-based; parameters: dose 2-6 mg/kg, route oral; conditions: in vivo
Method in brief: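 Diet-induced obese rats dosed orally at 2 and 6 mg/kg for 5 days and monitored for gastrointestinal side-effects.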

[16] = Bioavailability in Sprague-Dawley rat portal system; assay type: ADME, organism-based
[17] = fCmax in Sprague-Dawley rat portal system; assay type: ADME
[18] = Cmax in Sprague-Dawley rat plasma at 6 mg/kg, po; assay type: ADME, organism-based; parameters: dose 6 mg/kg, route oral; method in brief: as §3
[19] = Drug level in C57Bl/6J mouse bile at 0.6 mg/kg; assay type: ADME, organism-based; parameters: dose 0.6 mg/kg; conditions: in vivo
Blood = assay: Drug level in C57Bl/6J mouse blood at 0.6 mg/kg; assay type: ADME, organism-based; parameters: dose 0.6 mg/kg; conditions: in vivo
Mus musculus [20] = assay: Antiobesity in C57Bl/6J mouse assessed as reduction in gall bladder weight at 0.2 mg/kg, po measured after 24 hr relative to control; assay type: functional; parameters: scale not given: the % may be the effect or the level left
Mus musculus [21] = assay: Antiobesity in C57Bl/6J mouse assessed as decrease in food intake at 0.2 mg/kg, po measured after 2 hr relative to control; assay type: functional; parameters: scale not given: the % may be the effect or the level left
Method in brief: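 Mice fasted overnight, then refed. Compound given orally in SDD formulation at increasing doses. Food intake measured at 2 h against vehicle-treated mice. Minimally efficacious dose defined as significant inhibition (p <0.05).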

Plasma [22] = assay: Plasma clearance in Sprague-Dawley rat at 0.3 mg/kg, iv; assay type: ADME, organism-based; parameters: dose 0.3 mg/kg, route intravenous; conditions: in vivo; method in brief: as §3
[23] = Oral bioavailability in Sprague-Dawley rat at 6 mg/kg; assay type: ADME, organism-based; conditions: in vivo; method in brief: as §3
Rattus norvegicus [24] = assay: fCmax in Sprague-Dawley rat at 6 mg/kg, po; assay type: ADME, organism-based; parameters: dose 6 mg/kg, route oral; conditions: in vivo; method in brief: as §3
[25] = Volume of distribution at steady state in Sprague-Dawley rat at 0.3 mg/kg, iv; assay type: ADME, organism-based; parameters: dose 0.3 mg/kg, route intravenous; conditions: in vivo, read-out: Vdss; method in brief: as §3
[26] = AUC (0 to last) in Sprague-Dawley rat at 0.3 mg/kg, iv; assay type: ADME, organism-based; parameters: time 0 - last, dose 0.3 mg/kg, route intravenous; conditions: plasma; method in brief: as §3
[27] = AUC (0 to last) in Sprague-Dawley rat at 6 mg/kg, po; assay type: ADME, organism-based; parameters: dose 6 mg/kg, route oral, time 0 - last; conditions: plasma; method in brief: as §3
[28] = Half life in Sprague-Dawley rat at 0.3 mg/kg, iv; assay type: ADME, organism-based; parameters: dose 0.3 mg/kg, route intravenous; conditions: in vivo; method in brief: as §3
Rattus norvegicus [29] = assay: Antiobesity in diet-induced obese Sprague-Dawley rat assessed as decrease in body weight gain at 2 mg/kg, po measured after 5 days; assay type: functional; parameters: scale not given: the % may be the effect or the level left
Rattus norvegicus [30] = assay: Antiobesity in diet-induced obese Sprague-Dawley rat assessed as decrease in body weight gain at 6 mg/kg, po measured after 5 days; assay type: functional; parameters: scale not given: the % may be the effect or the level left
Rattus norvegicus [31] = assay: Antiobesity in diet-induced obese Sprague-Dawley rat assessed as decrease in food intake at 2 mg/kg, po measured after 5 days relative to control; assay type: functional; parameters: scale not given: the % may be the effect or the level left
Rattus norvegicus [32] = assay: Antiobesity in diet-induced obese Sprague-Dawley rat assessed as decrease in food intake at 6 mg/kg, po measured after 5 days relative to control; assay type: functional; parameters: scale not given: the % may be the effect or the level left

CC(C)N(Cc1ccccc1)C(=O)CN1C(=O)[C@@H](Cc2n[nH]c3ccccc23)c2nnc(-c3ccccc3)n2-c2ccccc21
pEC50 [1]: 6.42
Efficacy [2]: 72%
logD ([3]; read-out: logD): 4.7
pIC50 [4]: 7.42

O=C1C(Cc2c[nH]c3ccccc23)c2nnc(-c3ccccc3)n2-c2ccccc2N1CC(=O)N1CCCCC1c1ccccc1 (mixture of isomers)
pEC50 [1]: 5.78
Efficacy [2]: 87%
pIC50 [4]: 6.61

O=C1[C@@H](Cc2n[nH]c3ccccc23)c2nnc(-c3ccccc3)n2-c2ccccc2N1CC(=O)N1CCCCC1Cc1ccccc1 (some centres not stated)
pEC50 [1]: 7.89
Efficacy [2]: 103%
logD ([3]; read-out: logD): 4.6
CL free [5]: 846 µL/min/mg
Activity (Mus musculus [6]): 91%
dose excreted at 24 h [7]: 0.32%
pIC50 [4]: 7.44

O=C(CN1C(=O)C(Cc2c[nH]c3ccccc23)c2nnc(-c3ccccc3)n2-c2ccccc21)N1CCC(Cc2ccccc2)C1 (mixture of isomers)
pEC50 [1]: 5.88
Efficacy [2]: 85%
clearance [8]: 148 µL/min/mg
pIC50 [4]: 7.16

O=C1C(Cc2c[nH]c3ccccc23)c2nnc(-c3ccccc3)n2-c2ccccc2N1CC(=O)N1CCCCC1Cc1ccccn1 (mixture of isomers)
pEC50 [1]: 7.50
Efficacy [2]: 105%
clearance [8]: 114 µL/min/mg
pIC50 [4]: 7.03

CCC1CCCCN1C(=O)CN1C(=O)C(Cc2c[nH]c3ccccc23)c2nnc(-c3ccccc3)n2-c2ccccc21 (mixture of isomers)
pEC50 [1]: 6.40
Efficacy [2]: 78%
clearance [8]: > 300 µL/min/mg
pIC50 [4]: 7.43

CC(C)N(Cc1ccccc1)C(=O)CN1C(=O)[C@@H](Cc2c[nH]c3ccccc23)c2nnc(-c3ccccc3)n2-c2ccccc21 [CE-326597]
CLH (Liver): 47 mL/min/kg
solubility [9]: Insoluble
bioavailability [10]: 9%
Efficacy [2]: 95%
clearance [8]: 199 µL/min/mg
logD [3]: 4.9
CL free [5]: 597 µL/min/mg
Activity (Mus musculus [6]): 91%
Activity (Mus musculus [11]): 27.5%
Kp uu at 4 h [12]: 65
dose excreted at 24 h [7]: 0.04%
clearance (Plasma [13]): 41.7 mL/min/kg
Tmax [14]: 1.33 h

O=C1C(Cc2c[nH]c3ccccc23)c2nnc(-c3ccccc3)n2-c2ccccc2N1CC(=O)N1CCCCC1Cc1ccncc1 (mixture of isomers)
pEC50 [1]: 6.38
Efficacy [2]: 89%
clearance [8]: 111 µL/min/mg
pIC50 [4]: 6.47

O=C1C(Cc2c[nH]c3ccccc23)c2nnc(-c3ccccc3)n2-c2ccccc2N1CC(=O)N1CCCC1Cc1ccccn1 (mixture of isomers)
pEC50 [1]: 6.25
Efficacy [2]: 86%
clearance [8]: 212 µL/min/mg
pIC50 [4]: 6.43

O=C1C(Cc2c[nH]c3ccccc23)c2nnc(-c3ccccc3)n2-c2ccccc2N1CC(=O)N1CCCCC1Cc1ccccc1 (mixture of isomers)
pEC50 [1]: 7.07
Efficacy [2]: 78%
clearance [8]: 146 µL/min/mg
pIC50 [4]: 7.35

CC(C)C1CCCCN1C(=O)CN1C(=O)C(Cc2c[nH]c3ccccc23)c2nnc(-c3ccccc3)n2-c2ccccc21 (mixture of isomers)
pEC50 [1]: 6.31
Efficacy [2]: 95%
clearance [8]: 220 µL/min/mg
pIC50 [4]: 7.10

COCCC1CCCCN1C(=O)CN1C(=O)C(Cc2c[nH]c3ccccc23)c2nnc(-c3ccccc3)n2-c2ccccc21 (mixture of isomers)
pEC50 [1]: 7.28
Efficacy [2]: 97%
clearance [8]: > 300 µL/min/mg
pIC50 [4]: 7.31

O=C1C(Cc2c[nH]c3ccccc23)c2nnc(-c3ccccc3)n2-c2ccccc2N1CC(=O)N1CCCCC1CC1CCCCC1 (mixture of isomers)
pEC50 [1]: 6.59
Efficacy [2]: 88%
clearance [8]: 76 µL/min/mg
pIC50 [4]: 8.37

Cc1cc(C)cc(C[C@H]2CCCCN2C(=O)CN2C(=O)[C@@H](Cc3n[nH]c4ccccc34)c3nnc(-c4ccccc4)n3-c3ccccc32)c1
Activity (Rattus norvegicus [15]): Non-toxic
bioavailability [16]: 0.56%
fCmax [17]: 0.063 nM
Cmax [18]: 0.46 ng/mL
Drug uptake [19]: Not Active
Drug uptake (Blood): Not Active
Efficacy [2]: 89%
logD ([3]; read-out: logD): 5.6
CL free [5]: 2300 µL/min/mg
Activity (Mus musculus [6]): 89%
Activity (Mus musculus [20]): 19%
dose excreted at 24 h [7]: 0.044%
Activity (Mus musculus [21]): 34%
clearance (Plasma [22]): 176 mL/min/kg
bioavailability [23]: 0.13%
fCmax (Rattus norvegicus [24]): 0.014 nM
Tmax [14]: 0.25 h
Vd [25]: 17.6 L/kg
AUC(0-t) [26]: 29 ng·h/mL
AUC(0-t) [27]: 0.74 ng·h/mL
half-life [28]: 2.04 h
Activity (Rattus norvegicus [29]): 22%
Activity (Rattus norvegicus [30]): 44%
Activity (Rattus norvegicus [31]): 19%
Activity (Rattus norvegicus [32]): 25%

O=C1C(Cc2c[nH]c3ccccc23)c2nnc(-c3ccccc3)n2-c2ccccc2N1CC(=O)N1CCCC1c1ccccc1 (mixture of isomers)
pEC50 [1]: 5.67
Efficacy [2]: 83%
pIC50 [4]: 6.77

COCCC1CCCCN1C(=O)CN1C(=O)[C@@H](Cc2n[nH]c3ccccc23)c2nnc(-c3ccccc3)n2-c2ccccc21 (single isomer, unassigned)
pEC50 [1]: 8.57
Efficacy [2]: 100%
logD ([3]; read-out: logD): 3.1
CL free [5]: 154 µL/min/mg
Activity (Mus musculus [6]): 85%
dose excreted at 24 h [7]: 0.26%
pIC50 [4]: 8.00

Cc1cccc(CC2CCCCN2C(=O)CN2C(=O)[C@@H](Cc3n[nH]c4ccccc34)c3nnc(-c4ccccc4)n3-c3ccccc32)c1 (some centres not stated)
pEC50 [1]: 6.17
Efficacy [2]: 75%
logD ([3]; read-out: logD): 5.1
pIC50 [4]: 7.06
